According to ChEMBL document CHEMBL2434950 (Eur J Med Chem, 2013):
Converted amounts (≈) assume the structure as drawn.

How the values were obtained:
[1] = Cytotoxicity against african green monkey Vero cells by Alamar blue assay; assay type: cell-based; conditions: chlorocebus sabaeus, read-out: ED50 (the source's name)
Toxoplasma gondii [2] = assay: Antiparasitic activity against Toxoplasma gondii tachyzoites by fluorescence assay; assay type: functional; conditions: read-out: ED50 (the source's name)
In short: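 Red fluorescent protein-expressing tachyzoites were filtered (3 µm) and needle-passed, then seeded at 4×10^4/well onto confluent hTERT monolayers in DMEM-HG with 1% FBS, 2 mM glutamine and 1 mM pyruvate, at 37 °C. Drugs were serially diluted in the same medium. Plates were read daily from the bottom (ex 544/em 590 nm). EC50 came from the fit I = Imax·C/(EC50 + C), Imax 100%. Three experiments, each in triplicate.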

Trypanosoma cruzi [3] = assay: Antiparasitic activity against Trypanosoma cruzi amastigotes after 3 days by fluorescence assay; assay type: functional; conditions: 72 h, read-out: ED50 (the source's name)
In short: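 Gamma-irradiated (2000 Rads) Vero cells, 3.4×10^4/well in RPMI with 10% FBS, were kept overnight at 35 °C, 7% CO2. […] Serial dilutions were added at 5 concentrations up to 20 or 25 µM, each in quadruplicate, with a benznidazole control. Fluorescence was read at day 3, and IC50 was derived by non-linear regression.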

Trypanosoma cruzi [4] = assay: Ratio of compound ED50 to WC-9 ED50 for Trypanosoma cruzi amastigotes after 3 days by fluorescence assay; assay type: functional
Toxoplasma gondii [5] = assay: Antiparasitic activity against Toxoplasma gondii tachyzoites at 10 uM by fluorescence assay; assay type: functional
[6] = Non-competitive inhibition of mitochondrial Trypanosoma cruzi SQS
[7] = Non-competitive inhibition of glycosomal Trypanosoma cruzi SQS
Trypanosoma cruzi [8] = assay: Antiparasitic activity against Trypanosoma cruzi EP epimastigotes; assay type: functional

Compound	EC50 (Trypanosoma cruzi [3])	CC50 [1]	EC50 (Toxoplasma gondii [2])	other results
c1cncc(Oc2ccc(OCCOC3CCCCO3)cc2)c1 (stereo not given)	> 10 µM	> 50 µM	–	Activity (Toxoplasma gondii [5]): 3.25%
O=C(Cn1ccnc1[N+](=O)[O-])NCc1ccccc1 [BENZNIDAZOLE]	1.75 µM	–	–	–
N#CSCCOc1ccc(Oc2ccccc2)cc1	5 µM	> 50 µM	4.8 µM	IC50 [6]: 0.129 µM; Ki [6]: 0.129 µM; IC50 [7]: 0.088 µM; Ki [7]: 0.088 µM; MIC (Trypanosoma cruzi [8]): 1 µM (≈ 0.271 µg/mL)
N#CSCCOc1ccc(Oc2cccnc2)cc1	7.4 µM	> 50 µM	7.5 µM	–
O=C1C(O)=C([C@H]2CC[C@H](c3ccc(Cl)cc3)CC2)C(=O)c2ccccc21 [ATOVAQUONE]	–	–	0.032 µM	–

Further lines, with some results ahead:

EC50 (Trypanosoma cruzi [3])	Compound	CC50 [1]	EC50 (Toxoplasma gondii [2])	other results
11.2 µM	N#CSCCOc1cccc(Oc2ccccc2)c1	> 50 µM	3.95 µM	–
4.5 µM	COc1cccc(Oc2ccc(OCCSC#N)cc2)c1	> 50 µM	6.7 µM	–
5.2 µM	N#CSCCOc1ccc(Oc2cccc([N+](=O)[O-])c2)cc1	> 50 µM	2.03 µM	Ratio ED50 (Trypanosoma cruzi [4]): 1.04
> 10 µM	O=[N+]([O-])c1cccc(Oc2ccc(OCCOC3CCCCO3)cc2)c1 (stereo not given)	> 50 µM	3.28 µM	–
6.1 µM	COc1ccc(Oc2ccc(OCCSC#N)cc2)cc1	> 100 µM	3.81 µM	–
10.1 µM	COc1ccc(Oc2cccc(OCCSC#N)c2)cc1	> 50 µM	2.93 µM	–
